Experimental data: ChEMBL document CHEMBL5705901, “Exploiting selective BCL-2 family inhibitors to dissect cell survival dependencies and define improved strategies for cancer therapy” (Sci Transl Med, 2015)
Active and inactive are the calls of the source. The calls are words filed in the database; no cut-off is given here.

How the values were obtained:
[1] = system: NCI-H358; test: Antitumor activity against human NCI-H358 cells xenografted in po dosed SCID mouse assessed as tumor growth delay relative to control; type: functional
Procedure, shortened: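 Tumor volume-based endpoints. TGD = 100(T/C − 1), where T and C are the median times for the treated and control groups to reach 1 cm3. Groups were five mice for NCI-H747 and OVCAR-5 and eight for NCI-H358. Docetaxel was given intravenously and the test agent orally.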

[2] = system: EBC-1; test: Antitumor activity against human EBC-1 cells xenografted in po dosed SCID-bg mouse assessed as tumor growth delay relative to control; type: functional
[3] = system: MOLT-4; test: Induction of apoptosis in human MOLT-4 cells assessed as cytochrome C release from mitochondria upto 500 nM incubated for 4 hrs by immunoblot analysis; type: functional, cell-based
Procedure, shortened: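 Molt-4 cells were treated for 4 h with increasing concentrations. Cytochrome c in the mitochondrial and cytosolic fractions was determined by immunoblotting.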

[4] = Toxicity in po dosed SCID-bg mouse assessed as tolerance in presence of docetaxel; type: organism-based; details: in vivo
[5] = system: NCI-H358; test: Synergistic antitumor activity against human NCI-H358 cells xenografted in po dosed SCID mouse assessed as tumor growth delay in presence of docetaxel relative to control; type: functional
Procedure, shortened: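 Xenografts dosed with oral inhibitor plus intravenous docetaxel. TGImax = 100(1 − Tv/Cv), from mean treated and control tumor volumes; TGD = 100(T/C − 1), from median times to reach 1 cm3. Group size 5 mice (NCI-H747, A549-FP3, EBC-1, OVCAR-5), 8 (NCI-H358), 10 (NCI-H1650).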

[6] = system: MDA-MB-231; test: Synergistic antitumor activity against LC3 positive human MDA-MB-231 cells xenografted in SCID mouse assessed as maximum tumor growth inhibition at 25 mg/kg, po coadministered with docetaxel once daily for 14 days relative to control; type: functional; details: MDA-MB-231, 336 h, time 14 day, read-out: TGI
Procedure, shortened: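 MDA-MB-231 LC3 metastatic breast cancer xenograft, 10 mice per group, with a vehicle control. Dosing: oral agent 25 mg/kg daily for 14 days; docetaxel 7.5 mg/kg iv once; combination gives both regimens. Mean tumor volumes tracked. TGImax = 100(1 − Tv/Cv) from mean treated vs control volumes. TGD = 100(T/C − 1) from median times to reach 1 cm3.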

[7] = system: OVCAR-5; test: Antitumor activity against human OVCAR-5 xenografted in po dosed SCID mouse assessed as maximum tumor growth inhibition relative to control; type: functional
[8] = system: NCI-H196; test: Synergistic antiproliferative activity against 5 times passaged human NCI-H1963 cells xenografted in mouse assessed as reduction in tumor volume at 25 mg/kg, po co-administered with venetoclax twice a day for 14 days; type: functional, organism-based; details: time 14.0 day
[9] = system: BT-474; test: Induction of apoptosis in human BT-474 cells assessed as accumulation of cells with sub-G0-G1 DNA content at 1 uM incubated for 48 hrs in presence of docetaxel by flow cytometric analysis; type: functional, cell-based
[10] = system: MDA-MB-175-VII; test: Induction of apoptosis in human MDA-MB-175-VII cells assessed as accumulation of cells with sub-G0-G1 DNA content at 1 uM incubated for 48 hrs in presence of docetaxel by flow cytometric analysis; type: functional, cell-based
[11] = Inhibition of granulocyte colony formation in human bone marrow cells at 0.1 to 20 uM incubated for 14 to 16 days in presence of docetaxel by light microscopic analysis; type: toxicity, cell-based; details: bone marrow cell, dose lower 0.1 µM, time lower 14 day, dose upper 20 µM, time upper 16 day
Procedure, shortened: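 Human bone marrow granulocyte colony-forming assay in semisolid medium, increasing inhibitor concentrations ± 5 nM docetaxel; colonies counted by light microscopy after 14 days; triplicate means with SD; combinations compared with docetaxel alone by Student's t test.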

[12] = system: HCC1500; test: Induction of apoptosis in human HCC1500 cells assessed as accumulation of cells with sub-G0-G1 DNA content at 1 uM incubated for 48 hrs in presence of docetaxel by flow cytometric analysis; type: functional, cell-based
[13] = system: HCC1954; test: Induction of apoptosis in human HCC1954 cells assessed as accumulation of cells with sub-G0-G1 DNA content at 1 uM incubated for 48 hrs in presence of docetaxel by flow cytometric analysis; type: functional, cell-based
[14] = system: MCF7; test: Induction of apoptosis in human MCF7 cells expressing luciferase assessed as accumulation of cells with sub-G0-G1 DNA content at 1 uM incubated for 48 hrs in presence of docetaxel by flow cytometric analysis; type: functional, cell-based
[15] = system: EBC-1; test: Antagonistic antiproliferative activity against human EBC-1 cells assessed as reduction in cell viability by measuring bliss sum score incubated for 72 hrs in presence of docetaxel by CellTiter-Glo cell vaibility assay; type: functional
[16] = system: NCI-H460; test: Synergistic antiproliferative activity against human NCI-H460 cells assessed as reduction in cell viability by measuring bliss sum score incubated for 72 hrs in presence of docetaxel by CellTiter-Glo cell vaibility assay; type: functional
[17] = system: NCI-H661; test: Synergistic antiproliferative activity against human NCI-H661 cells assessed as reduction in cell viability by measuring bliss sum score incubated for 72 hrs in presence of docetaxel by CellTiter-Glo cell vaibility assay; type: functional
[18] = system: NCI-H1975; test: Synergistic antiproliferative activity against human NCI-H1975 cells assessed as reduction in cell viability by measuring bliss sum score incubated for 72 hrs in presence of docetaxel by CellTiter-Glo cell vaibility assay; type: functional
[19] = system: HCC2218; test: Antagonistic antiproliferative activity against human HCC2218 cells assessed as reduction in cell viability by measuring bliss sum score incubated for 72 hrs in presence of docetaxel by CellTiter-Glo cell vaibility assay; type: functional
[20] = system: SK-OV-3; test: Synergistic antiproliferative activity against human SK-OV-3 cells assessed as reduction in cell viability by measuring bliss sum score incubated for 72 hrs in presence of docetaxel by CellTiter-Glo cell vaibility assay; type: functional
[21] = system: ZR-75-30; test: Antagonistic antiproliferative activity against human ZR-75-30 cells assessed as reduction in cell viability by measuring bliss sum score incubated for 72 hrs in presence of docetaxel by CellTiter-Glo cell vaibility assay; type: functional
[22] = system: HCC1937; test: Synergistic antiproliferative activity against human HCC1937 cells assessed as reduction in cell viability by measuring bliss sum score incubated for 72 hrs in presence of docetaxel by CellTiter-Glo cell vaibility assay; type: functional
[23] = system: SW1573; test: Synergistic antiproliferative activity against human SW1573 cells assessed as reduction in cell viability by measuring bliss sum score incubated for 72 hrs in presence of docetaxel by CellTiter-Glo cell vaibility assay; type: functional
[24] = system: LXFL 529; test: Synergistic antiproliferative activity against human LXFL 529 cells assessed as reduction in cell viability by measuring bliss sum score incubated for 72 hrs in presence of docetaxel by CellTiter-Glo cell vaibility assay; type: functional
[25] = system: NCI-H522; test: Synergistic antiproliferative activity against human NCI-H522 cells assessed as reduction in cell viability by measuring bliss sum score incubated for 72 hrs in presence of docetaxel by CellTiter-Glo cell vaibility assay; type: functional
[26] = system: HCC1143; test: Synergistic antiproliferative activity against human HCC1143 cells assessed as reduction in cell viability by measuring bliss sum score incubated for 72 hrs in presence of docetaxel by CellTiter-Glo cell vaibility assay; type: functional
[27] = system: NCI-H1703; test: Synergistic antiproliferative activity against human NCI-H1703 cells assessed as reduction in cell viability by measuring bliss sum score incubated for 72 hrs in presence of docetaxel by CellTiter-Glo cell vaibility assay; type: functional

For `Cc1c(-c2ccc(N3CCc4cccc(C(=O)Nc5nc6ccccc6s5)c4C3)nc2C(=O)O)cnn1CC12CC3CC(CC(C3)C1)C2`, which Activity [1] is on record?
The Activity was 80%.

And the Activity [2]?
Its Activity is 22%.

What about the Activity [3] of the same compound?
Its Activity is “Active”.

What about the Activity [4] of the same compound?
The Activity was “Non-Toxic”.

And the Activity [5]?
The Activity was 233%.

And the inhibition in vivo at 25 mg/kg [6]?
Its inhibition in vivo at 25 mg/kg is 93%.

And the TGI [7]?
The TGI was 34%.

What about the Activity [8] of the same compound?
Its Activity is “Active”.

Which Activity [9] does the source give for `CC1(C)CCC(c2ccc(Cl)cc2)=C(CN2CCN(c3ccc(C(=O)NS(=O)(=O)c4ccc(N[C@H](CCN5CCOCC5)CSc5ccccc5)c(S(=O)(=O)C(F)(F)F)c4)cc3)CC2)C1` [NAVITOCLAX] here?
Its Activity is “Active”.

What about the Activity [10] of the same compound?
Its Activity is “Active”.

What about the Activity [11] of the same compound?
The Activity was “Toxic”.

And the Activity [12]?
The Activity was “Active”.

What about the Activity [13] of the same compound?
Its Activity is “Active”.

What about the Activity [14] of the same compound?
Its Activity is “Active”.

With `CN(C)CC#Cc1ccc(OCCCc2sc(N3CCc4cccc(C(=O)Nc5nc6ccccc6s5)c4C3)nc2C(=O)O)c(F)c1` [A-1155463] as the compound, how does the Activity_index [15] read?
The Activity_index was -103.

And the Activity_index [16]?
The Activity_index was 105.

What about the Activity_index [17] of the same compound?
The Activity_index was 94.

And the Activity_index [18]?
Its Activity_index is 6.

What about the Activity_index [19] of the same compound?
The Activity_index was -250.

What about the Activity_index [20] of the same compound?
Its Activity_index is 747.

And the Activity_index [21]?
Its Activity_index is -265.

And the Activity_index [22]?
Its Activity_index is 332.

And the Activity_index [23]?
Its Activity_index is 461.

What about the Activity_index [24] of the same compound?
Its Activity_index is 734.

What about the Activity_index [25] of the same compound?
Its Activity_index is 242.

And the Activity_index [26]?
Its Activity_index is 195.

And the Activity_index [27]?
The Activity_index was 29.
